SENP8 block-1: blocks the human protease SENP8; Q96LD8; purified SENP8, Z-RLRGG-aminoluciferin cleavage, luminescence; inhibition, % at 10 µM; 330,000 compounds, 1.2% hits; AID 2540; in the data active = inhibition above about 50%
SENP8 block-2: SENP8 (human) protease inhibition | recombinant SENP8, Nedd8 substrate fluorescence | inhibition, % at 20 µM | 360,000 compounds, 0.64% hits; in the data active = inhibition mostly above about 40%, no sharp cut-off; inactive = mostly below about 27%
SENP6 block: SENP6 protease inhibition; Recombinant SENP6 catalytic domain, aminoluciferin luminescence; inhibition, % at 10 µM; 330,000 compounds, 1.8% hits;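 active = inhibition above about 50% at the single tested dose, limit read from the data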
SENP1 FRET inh: blocks the human SENP1 SUMO protease catalytic domain. Q9P0U3. recombinant SENP1 catalytic domain, CyPet-SUMO1-YPet FRET cleavage. inhibition, % at 10 µM. 360,000 compounds, 0.21% hits;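 active = inhibition at least 30% at 10 µM, raw YFP signal under a set limit, fluorescence ratio 0.5 to 1.5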
Target sequence (Q9P0U3 419-644 limits assumed): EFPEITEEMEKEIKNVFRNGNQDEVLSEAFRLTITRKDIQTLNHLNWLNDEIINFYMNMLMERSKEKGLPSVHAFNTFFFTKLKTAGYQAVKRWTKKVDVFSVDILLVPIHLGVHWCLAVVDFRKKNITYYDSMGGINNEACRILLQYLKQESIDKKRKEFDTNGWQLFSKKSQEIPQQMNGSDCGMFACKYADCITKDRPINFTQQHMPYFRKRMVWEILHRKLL
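Test system: recombinant human SENP1 catalytic domain, His6-tagged / Medium: pH 8 Tris buffer with EDTA, NaCl, BME, BSA, NP40, catalase / Also added: SUMO1 FRET substrate flanked by Cypet and Ypet, 25 nM / Times: 50 min reaction at room temperature / Signal: FRET, CFP and YFP emission / Control set: no-enzyme low control and enzyme-plus-DMSO high control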
SENP7 inh: blocks the human protease SENP7 | Q9BQF6 | recombinant SENP7, Z-RLRGG-aminoluciferin luminescence, 40 min | inhibition, % at 5 µM | 330,000 compounds, 1.5% hits;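 active = inhibition above about 50% at the single test dose, limit read from the data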
Target sequence (Q9BQF6 706-1050 limits assumed): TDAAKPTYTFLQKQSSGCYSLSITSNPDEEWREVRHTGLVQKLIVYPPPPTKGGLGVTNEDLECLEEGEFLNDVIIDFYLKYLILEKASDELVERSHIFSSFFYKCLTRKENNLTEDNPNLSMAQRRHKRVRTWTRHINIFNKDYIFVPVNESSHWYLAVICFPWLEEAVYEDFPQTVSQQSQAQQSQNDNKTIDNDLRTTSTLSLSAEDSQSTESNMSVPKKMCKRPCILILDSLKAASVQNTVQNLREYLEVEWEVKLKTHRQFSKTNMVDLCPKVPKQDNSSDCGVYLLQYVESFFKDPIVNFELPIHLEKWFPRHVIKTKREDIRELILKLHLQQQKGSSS
Each line names hits and unclear results; the compound was inactive in the other large screens. Most compounds without a hit are left out; they make up all but 2.5% or so of the library.

O=C1c2ccccc2C(=O)C1(O)O	SENP8 block-1 62, SENP6 block 57 (no result: SENP8 block-2, SENP1 FRET inh)
CCc1ccc(CNC(=O)C2CCCN(c3nn4c(=O)cc(C)nc4s3)C2)cc1 (centres undefined)	none
O=C(CCC1CCCCC1)Nc1cccnc1	SENP8 block-2 36.3
COc1ccc(/C=N\n2nnc3ccccc32)cc1	SENP8 block-1 93.6, SENP6 block 97.4, SENP7 inh 89.5
CCOc1ccc2c(c1)-c1c(ssc1=S)C(C)(C)N2C	SENP8 block-2 46.7
CC(N=Cc1cccc(O)c1O)c1ccccc1 (centres undefined)	SENP8 block-2 81.1
COc1cc[n+]([O-])cc1[N+](=O)[O-]	none (no result: SENP8 block-1, SENP6 block, SENP7 inh)
Cc1ccc(S(=O)(=O)NCc2cn3c(C)csc3n2)cc1	none
c1ccc(NCc2nc3ccccc3n2CCOc2ccccc2)cc1	SENP6 block 66.0
Cc1noc(NS(=O)(=O)c2ccc(NC(=O)c3ccccc3NS(=O)(=O)c3ccc(F)cc3)cc2)c1C	none
O=[N+]([O-])c1ccccc1OCc1nc(-c2cccs2)no1	none
CCN(CC)S(=O)(=O)c1ccc(NC(=O)C(C)N(c2ccc(OC)cc2)S(C)(=O)=O)cc1 (centres undefined)	none
O=C(NCCSc1ccc(Br)cc1)c1ccc2nc[nH]c2c1	none
Cc1noc(C)c1S(=O)(=O)Nc1ccc2c(c1)CC(=O)N([C@H](C)CO)C[C@H](C)[C@H](CN(C)S(=O)(=O)c1ccc(F)cc1)O2	none
CCCCCCC1/C(=N\NC(=O)c2ccccc2)CCC1C(=O)OC (centres undefined)	none
COc1cccc(-c2cc(C(F)(F)F)c3c(N)c(C#N)sc3n2)c1	SENP7 inh 86 (no result: SENP8 block-2, SENP1 FRET inh)
COC(=O)C[C@@H]1C=C[C@@H](NC(C)=O)[C@@H](CO)O1	none (no result: SENP8 block-1, SENP6 block, SENP7 inh)
O=C(NNc1ccc([N+](=O)[O-])cn1)Nc1ccc(N=Nc2ccccc2)cc1	SENP8 block-2 48 (no result: SENP8 block-1, SENP6 block, SENP7 inh)
CCCn1ncc(/C=N/O)c1C	none
CCOC(=O)C1CCN(C2=C(NS(=O)(=O)c3ccc(Cl)cc3)C(=O)c3ccccc3C2=O)CC1	SENP8 block-2 49.2
CN(C1=C(N2CCCCC2)C(=O)c2ccccc2C1=O)c1ccccc1	SENP8 block-2 49.4
N#Cc1ccccc1NC(=O)COc1ccccc1C(=O)Nc1ccccc1	none
COC(=O)c1ccc(OCC(=O)c2ccc(O)cc2O)cc1	none
COCCNC(=O)c1noc2c1CCc1cc(OC)ccc1-2	none
CCCN1C(=O)/C(=C\C=C2/Sc3ccccc3N2CCO)SC1=S	none
O=C(O)c1ccccc1NS(=O)(=O)c1ccc(N/N=C/c2cccc(O)c2O)c([N+](=O)[O-])c1	SENP8 block-2 39.4 (no result: SENP8 block-1, SENP6 block, SENP7 inh)
COc1cc(/C=C2\SC(=S)N(CCC(=O)Nc3ccc(O)cc3)C2=O)cc(OC)c1OC	none
Cc1ccc(NC2=C/C(=N/S(=O)(=O)c3cccs3)c3ccccc3C2=O)cc1C	SENP8 block-2 60.6 (no result: SENP8 block-1, SENP6 block, SENP7 inh)
O=C(Cc1ccccc1)O/N=C1\CCCc2ccccc21	none
CC(=O)N(C1=C(Cl)C(=O)c2ccccc2C1=O)C1CCCCC1	SENP6 block 51
O=C(/C=C/Nc1ccc(F)c(F)c1)c1ccc(Br)cc1	SENP7 inh 67
CCOc1cc(/C=C2\SC(=S)N(NC(=O)c3cccnc3)C2=O)ccc1O	SENP1 FRET inh 50.3
CCOc1ccc(S(=O)(=O)Nc2cc(SCC(=O)O)c(O)c3ccccc23)cc1	SENP8 block-2 46 (no result: SENP8 block-1, SENP6 block, SENP7 inh)
Cc1ccc(NC(=S)c2nc3ccccc3[nH]2)c(C)c1	none
CC(C)N=c1scc(-c2cccs2)n1/N=C/c1ccc(O)c(O)c1O	none
COc1cccc(/C=N/Nc2ccc([N+](=O)[O-])cn2)c1O	SENP8 block-1 84, SENP6 block 90, SENP7 inh 98
O=C(N/N=C/c1ccc(N2CCOCC2)cc1)c1ccccn1	SENP6 block 56, SENP7 inh 55
CC(=O)c1ccc(NC(=O)COC(=O)c2ccccc2N=Nc2ccc(N(C)C)cc2)cc1	none
c1ccc(SCc2nc3ccccc3[nH]2)cc1	none
CCCCCn1nnnc1C1(C)CCC(=O)N1Cc1ccco1 (centres undefined)	none (no result: SENP8 block-1, SENP6 block, SENP7 inh)
CCOC(=O)N1CCC(Nc2c(-c3ccc(C)c(C)c3)c(=O)c2=O)CC1	SENP8 block-2 47.2
Cc1ccc(NS(=O)(=O)c2cccs2)c(C)c1	none
CC(=O)c1cnc2cc(-c3ccc(Cl)cc3)nn2c1C	none
O=C(O)c1ccc(COc2ccc3ccccc3c2)o1	SENP8 block-1 81, SENP6 block 89, SENP7 inh 55
CN1C(=O)/C(=C\c2cc(N=Nc3ccccc3)ccc2O)SC1=S	SENP8 block-2 49
CCOc1cccc(CNc2ccc(O)cc2)c1OCc1ccc(Cl)cc1Cl	SENP8 block-2 69
Cc1cccc(NC(=O)c2ccc(OCc3c(C)noc3C)cc2)n1	none
O=c1oc2ccccc2nc1/C=C(O)/C=C\c1ccccc1	none
C1CCc2c(nc3nnnn3c2NCC2CC2)C1	none
O=C(OCc1ccccc1)N1CCN(C(c2ccnc3ccccc23)c2nnnn2-c2ccc3c(c2)OCCO3)CC1 (centres undefined)	none (no result: SENP8 block-1, SENP6 block, SENP7 inh)
CCOc1cccc(CNc2ccc(O)cc2)c1OCc1ccccc1Cl	SENP7 inh 55
CC1CSC(N(C(=O)c2ccc(S(C)(=O)=O)cc2)c2ccc(Cl)cc2)=N1 (centres undefined)	none
CCc1ccccc1N1C(=O)C2CC=CCC2C1=O (centres undefined)	none
Oc1c(N=Nc2ccccn2)ccc2ccccc12	SENP8 block-1 96, SENP6 block 94
COc1cccc(C(=O)NNC(=O)c2ccc3ccccc3c2)c1	none (no result: SENP8 block-1, SENP6 block, SENP7 inh)
CC(=O)Oc1ccc(Oc2ccc(-c3noc(C)n3)cc2)cc1	none
Cc1ccc(OCc2ccc(C(=O)O)o2)c([N+](=O)[O-])c1	SENP8 block-1 72, SENP6 block 77, SENP7 inh 59
CCOc1ccc(C=NNc2ccc(S(=O)(=O)Nc3ccccc3C(=O)O)cc2[N+](=O)[O-])cc1OC	SENP8 block-2 51.8
COc1ccc(NC(=O)Nc2ccccc2C(N)=O)cc1OC	none
CSc1ccc(/C=N/NC(=O)CNc2cccc3ccccc23)cc1	SENP6 block 73.5
Cc1ccc2c(c1)-c1c(ssc1=S)C(C)(C)N2C(=O)CSc1nncn1C	SENP8 block-2 43
COC1=CC(=O)c2nc(Cl)ccc2C1=O	SENP8 block-2 88 (no result: SENP8 block-1, SENP6 block, SENP7 inh)
CC(=O)N1CC2(c3ccccc3)CN(C(C)=O)CC(c3ccccc3)(C1)C2=O	SENP6 block 69.8
CCOc1ccc(Cl)cc1C1=CC(=O)C[C@H](c2ccc(OC)cc2)C1	none
CC1=NN(c2ccccc2)C(=O)/C1=C\c1cc(C)n(-c2ccccc2)c1C	SENP8 block-2 45.9
COc1cccc(/C=N/Nc2ncccc2[N+](=O)[O-])c1OC	SENP8 block-1 95, SENP6 block 99, SENP7 inh 98

Compound activity from PubChem.
